The results in this text go back to ChEMBL document CHEMBL4342434, “Identification of HUHS190, a human naftopidil metabolite, as a novel anti-bladder cancer drug” (Bioorg Med Chem Lett, 2020).

The subject of series [1] is DU-145. The experiment in a line: Antiproliferative activity against human DU145 cells assessed as reduction in cell viability incubated for 48 hrs by MTT assay. The series is classed as functional, cell-based. The settings on record: DU-145, 48 h. Put shortly: (§1)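 Growth inhibition was measured in vitro on human lines: HEK293 (embryonic kidney), PNT1A (normal prostate epithelium immortalized with SV40), PC3 and DU145 (prostate cancer), KK47 and T24 (bladder carcinoma) and 786-O (kidney carcinoma). IC50 in µM was taken from dose–response curves for each cell line.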
Background: Tetrazolium dyes change colour on reduction, which living cells bring about.

Series [2] concerns HEK293. The experiment in a line: Cytotoxicity against human HEK293 cells assessed as reduction in cell viability incubated for 48 hrs by MTT assay. The series is classed as cell-based. Conditions: HEK293, 48 h. The gist of the method: as §1
Series [3] relates to T-24. The experiment in a line: Antiproliferative activity against human T24 cells assessed as reduction in cell viability incubated for 48 hrs by MTT assay. The series is classed as functional, cell-based. The settings on record: T-24, 48 h. The gist of the method:
as §1

The subject of series [4] is 786-0. The experiment in a line: Antiproliferative activity against human 786-O cells assessed as reduction in cell viability incubated for 48 hrs by MTT assay. The series is classed as functional, cell-based. The settings on record: 786-0, 48 h. The gist of the method: as §1
For series [5], the system named is PC-3. The experiment in a line: Antiproliferative activity against human PC3 cells assessed as reduction in cell viability incubated for 48 hrs by MTT assay. The series is classed as functional, cell-based. Conditions: PC-3, 48 h. Put shortly:
as §1

The subject of series [6] is PNT1A. The experiment in a line: Cytotoxicity against human PNT1A cells assessed as reduction in cell viability incubated for 48 hrs by MTT assay. The series is classed as cell-based. The gist of the method: as §1
For series [7], the system named is KK-47 cell line. The experiment in a line: Antiproliferative activity against human KK47 cells assessed as reduction in cell viability incubated for 48 hrs by MTT assay. Conditions: KK-47, 48 h. The series is classed as functional, cell-based. Put shortly:
as §1

Series [8] in a line: Antiproliferative activity against mouse MB49 cells assessed as reduction in cell viability after 72 hrs by WST-8 assay. Conditions: MB49, 72 h. The series is classed as functional, cell-based.
Series [9] can be described thus: Cmax in Sprague-Dawley rat at 32 mg/kg, po measured after 15 mins by HPLC analysis. The series is classed as ADME, organism-based. Further details: dose 32 mg/kg, route oral. Conditions: in vivo.
Series [10] is described as follows: AUC (0 to 6 hrs) in Sprague-Dawley rat at 32 mg/kg, po measured upto 6 hrs by HPLC analysis. Further details: dose 32 mg/kg, time < 6 hr, route oral. The series is classed as ADME, organism-based. Conditions: in vivo.
A short description of series [11]: Antitumor activity against mouse MB49 cells xenografted in C57BL/6 mouse bladder cancer model assessed as death rate at 50 mg/ml dosed via intravesical instillation through catheter for 2 hrs and measured after 28 days relative to control. The series is classed as functional. Put shortly: (§2)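 MB49 cells (C57BL/6-derived) were injected by needle into the bladder smooth-muscle layer of anaesthetised C57BL/6 mice after laparotomy. The same day (day 0), a single intravesical instillation was given and held in the bladder for 2 h, with saline as the control. Deaths were recorded over 4 weeks, to day 28.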

Series [12] can be described thus: Toxicity in C57BL/6 mouse bladder cancer model xenografted with mouse MB49 cells at 50 mg/ml dosed via intravesical instillation through catheter for 2 hrs and measured for 28 days. The series is classed as organism-based. The settings on record: in vivo, other. Put shortly:
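[…] model: a small number of MB49 cells (C57BL/6-derived) were injected by needle into the bladder smooth muscle of C57BL/6 mice after laparotomy under anaesthesia. Compound at 50 mg/mL was then given once by intravesical instillation and kept for 2 h. Day 0 was implantation/dosing, and survival was followed for 4 weeks. Saline, BCG (2 mg/mL) and pirarubicin (1 mg/mL) served as comparators.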

The nature of series [13]: Antitumor activity against mouse MB49 cells xenografted in C57BL/6 mouse bladder cancer model assessed as death rate at 1 mg/ml dosed via intravesical instillation through catheter for 2 hrs and measured after 28 days relative to control. The series is classed as functional. The gist of the method:
as §2

Series [14] has as its system L5178Y. The experiment in a line: Antiproliferative activity against mouse L5178Y cells assessed as reduction in cell viability. The series is classed as functional, cell-based.
Series [15] is described as follows: Antiproliferative activity against C3H mouse MBT2 cells assessed as reduction in cell viability. The series is classed as functional, cell-based.

Usually IC50 stands for the point on the concentration scale where inhibition reaches its midpoint. As for `COc1cc(O)ccc1N1CCN(CC(O)COc2ccc(O)c3ccccc23)CC1` (stereo not drawn), the 50% inhibitory concentration (IC50) in [1] was > 50 µM; in series [2] it was > 50 µM; in series [3], 37.4 µM; in series [4], 38.7 µM; in [5] it was 45.7 µM; in [6], 37.2 µM. The concentration for half-maximal inhibition (IC50) in series [7] is > 50 µM.

A word on the Cmax: it is the maximum level reached in the sampled fluid or tissue. A word on the AUC(0-t): it is the area under the concentration-time curve up to a stated or last time point. Usually mortality stands for the percentage killed. `COc1cc(O)ccc1N1CCN(CC(O)COc2cccc3ccccc23)CC1` (stereo not drawn): the half-maximal inhibitory concentration (IC50) in [1] is 17.2 µM; in [8] it was 12 µM; in [2], > 50 µM; in series [3] it was 10.5 µM; in [4] it was 11.4 µM; in series [5] it was 24.4 µM. The IC50 is > 50 µM in series [6] and 11.8 µM in series [7]. The same molecule had a Cmax in series [9] of 397 ng/mL. Further, the AUC(0-t) at 6 h in [10] is 204 ng·h/mL. Further, the mortality in series [11] stood at 30%. In addition, in series [12], the Activity result is recorded as “Non-Toxic”.

As for `Oc1ccc(N2CCN(CC(O)COc3ccc(O)c4ccccc34)CC2)c(O)c1` (stereo not drawn), the IC50 came out at 20.3 µM in series [1]; 40.4 µM in [2]; 15.6 µM in series [3]; 18.5 µM in series [4]; 17.7 µM in series [5]; 17.1 µM in [6]. The half-inhibitory concentration (IC50) in series [7] was determined as 17.9 µM.

As to `Oc1ccccc1N1CCN(CC(O)COc2ccc(O)c3ccccc23)CC1` (stereo not drawn), the IC50 was > 50 µM in series [1]; > 50 µM in series [2]; 14.8 µM in [3]; 9.7 µM in series [4]; 26.1 µM in [5]; 37.4 µM in series [6]. Further, in [7], the half-inhibitory concentration (IC50) was 33 µM.

As for `Oc1ccc(N2CCN(CC(O)COc3cccc4ccccc34)CC2)c(O)c1` (stereo not drawn), the 50% inhibitory concentration (IC50) in [1] was 11.6 µM; in [2], > 50 µM; in series [3] it was 13.4 µM; in series [4], 17.5 µM; in series [5] it was 30.3 µM; in [6], 29.9 µM. In addition, the IC50 in series [7] turned out to be 9.6 µM.

Turning to `Oc1ccccc1N1CCN(CC(O)COc2cccc3ccccc23)CC1` (stereo not drawn), the IC50 in series [1] was 18 µM; in series [2], > 50 µM; in series [3], 18 µM; in [4] it was 18.7 µM; in series [5], 21.7 µM; in [6], 22.2 µM. For the same molecule, the IC50 in series [7] stood at 18.9 µM.

Regarding `COc1ccccc1N1CCN(CC(O)COc2ccc(O)c3ccccc23)CC1` (stereo not drawn), the 50% inhibitory concentration (IC50) in [1] was 35.1 µM; in series [2] it was > 50 µM; in [3], 16.1 µM; in series [4] it was 46.9 µM; in [5], 28 µM; in series [6] it was 34.9 µM. The concentration for half-maximal inhibition (IC50) in series [7] turned out to be 17.6 µM.

With `COc1ccccc1N1CCN(CC(O)COc2cccc3ccccc23)CC1` (stereo not drawn) [NAFTOPIDIL], the IC50 in [1] was 21.1 µM; in [8] it was 23 µM; in series [2], 47.3 µM; in series [3], 18.5 µM; in series [4], 13.3 µM; in series [5], 31.2 µM. The values for the IC50 in series [6] and in series [7] were 27 µM and 19 µM, respectively. Besides, the highest level in [9] (Cmax) was 110 ng/mL. In series [10], this molecule displayed an AUC(0-t) at 6 h of 202 ng·h/mL.

As for `COc1cccc2c1C(=O)c1c(O)c3c(c(O)c1C2=O)C[C@@](O)(C(=O)CO)C[C@@H]3O[C@H]1C[C@H](N)[C@H](O[C@@H]2CCCCO2)[C@H](C)O1` [PIRARUBICIN], the mortality in series [13] is 70 - 80%. The IC50 in series [8] came to 0.022 µM; in [14], 0.023 µM; in series [15], 0.022 µM.
